The source of these data is ChEMBL document CHEMBL1138546, “Synthesis and antimalarial activity of hydroxyethylpiperazine derivatives” (Eur J Med Chem, 2009).

The nature of series [1]: Cytotoxicity against mouse J774 cells assessed as cell viability at 100 ug/ml after 24 hrs by MTT assay. As to conditions: read-out: Activity. The class given is cell-based. Put shortly:
(§1)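 Murine J774 monocyte/macrophages seeded at 2×10^6 cells/well, left 1 h at 37 °C, 5% CO2 in RPMI 1640 with 10% fetal bovine serum, 2 mM L-glutamine, 25 µg/ml gentamicin, pH 7.4. Adherent cells exposed to compounds (0.1–100 µg/ml) for 20 h, then MTT (5 mg/ml) added for 4 h. Formazan dissolved in DMSO, absorbance read at 540 nm. Result given as percent viability.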
For orientation: Formazan colour is commonly taken as a measure of viable cells.

Series [2] is described as follows: Cytotoxicity against mouse J774 cells assessed as cell viability at 0.1 ug/ml after 24 hrs by MTT assay. Format: cell-based. As to conditions: read-out: Activity. Put shortly:
as §1

The nature of series [3]: Cytotoxicity against mouse J774 cells assessed as cell viability at 1 ug/ml after 24 hrs by MTT assay. The settings on record: read-out: Activity. Format: cell-based. Put shortly: as §1
The next series concerns Plasmodium falciparum. The series can be described thus: Antimalarial activity after 24 hrs against chloroquine-resistant Plasmodium falciparum W2 by [3H]hypoxanthine uptake. The class given is functional, organism-based. Put shortly: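 P. falciparum cultured in human O+ erythrocytes, 5% hematocrit, RPMI 1640 plus 10% human plasma. Sorbitol-synchronized trophozoites set at 2% parasitaemia, 2.5% hematocrit with ethanol-dissolved compounds at various concentrations in hypoxanthine-free RPMI 1640; chloroquine reference in each run. Growth read by [³H]-hypoxanthine incorporation; IC50 versus drug-free controls from curve fitting of dose-response data.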

Series [4] can be described thus: Cytotoxicity against mouse J774 cells assessed as cell viability at 10 ug/ml after 24 hrs by MTT assay. The class given is cell-based. As to conditions: read-out: Activity. Put shortly: as §1

In brackets after ≈: the same amount, converted by molar mass.

By IC50 is commonly meant the concentration that inhibits the measured activity by half. A lower IC50 goes with inhibition by little substance. With `CC(C)(C)OC(=O)N[C@@H](Cc1ccccc1)[C@H](O)CN1CCN(Cc2ccc(F)cc2)CC1`, the viability at 24 h, 100 ug/ml in series [1] came to 90%. Besides, the viability at 24 h, 0.1 ug/ml in series [2] was determined as 100%. Also, the viability at 24 h, 1 ug/ml in series [3] is 100%. Further, half-maximal inhibition in the series on Plasmodium falciparum (IC50) was put at 7.5 mg/L (≈ 16.4 µM). The viability at 24 h, 10 ug/ml in series [4] was found to be 99%.

`CC(C)(C)OC(=O)N[C@@H](Cc1ccccc1)[C@H](O)CN1CCN(Cc2ccc3c(c2)OCO3)CC1`: in series [1], the viability at 24 h, 100 ug/ml was 82%. In addition, the viability at 24 h, 0.1 ug/ml in series [2] is 100%. Moreover, in series [3], the viability at 24 h, 1 ug/ml amounted to 98%. The compound also gave a concentration for half-maximal inhibition (IC50) in the series on Plasmodium falciparum of 5.1 mg/L (≈ 10.5 µM). Also, the viability at 24 h, 10 ug/ml in series [4] stood at 100%.

On to `CC(C)(C)OC(=O)N[C@@H](Cc1ccccc1)[C@H](O)CN1CCN(Cc2ccc(N)cc2)CC1`, for which the viability at 24 h, 100 ug/ml in series [1] was found to be 85%. In series [2], the viability at 24 h, 0.1 ug/ml amounted to 100%. For the same compound, the viability at 24 h, 1 ug/ml in series [3] is 98%. It took 15.8 mg/L (≈ 34.8 µM) to reach half-maximal inhibition in the series on Plasmodium falciparum (IC50). Besides, the viability at 24 h, 10 ug/ml in series [4] was determined as 98%.

As for `COc1ccc(CN2CCN(C[C@@H](O)[C@H](Cc3ccccc3)NC(=O)OC(C)(C)C)CC2)cc1`, the viability at 24 h, 100 ug/ml in series [1] is 85%. The viability at 24 h, 0.1 ug/ml in series [2] turned out to be 100%. Besides, the viability at 24 h, 1 ug/ml in series [3] was 100%. Moreover, 6.2 mg/L (≈ 13.2 µM) corresponded to half-maximal inhibition in the series with Plasmodium falciparum (IC50). Further, in series [4], the viability at 24 h, 10 ug/ml turned out to be 100%.

As for `CC(C)(C)OC(=O)N[C@@H](Cc1ccccc1)[C@H](O)CN1CCNCC1`, in series [1], the viability at 24 h, 100 ug/ml was 65%. The viability at 24 h, 0.1 ug/ml in series [2] came out at 100%. For the same compound, the viability at 24 h, 1 ug/ml in series [3] is 100%. For the same compound, the half-inhibitory concentration (IC50) with Plasmodium falciparum is greater than 50 mg/L. In addition, the viability at 24 h, 10 ug/ml in series [4] came out at 100%.

Take `CC(C)(C)OC(=O)N[C@@H](Cc1ccccc1)[C@H](O)CN1CCN(Cc2ccc([N+](=O)[O-])cc2)CC1`: the viability at 24 h, 100 ug/ml in series [1] came to 81%. Further, the viability at 24 h, 0.1 ug/ml in series [2] turned out to be 100%. The viability at 24 h, 1 ug/ml in series [3] is 100%. In the series with Plasmodium falciparum, the IC50 worked out at 23.5 mg/L (≈ 48.5 µM). Also, in series [4], the viability at 24 h, 10 ug/ml turned out to be 98%.

For the compound `CC(C)(C)OC(=O)N[C@@H](Cc1ccccc1)[C@H](O)CN1CCN(c2ccccc2)CC1`, in series [1], the viability at 24 h, 100 ug/ml is 58%. In addition, in series [2], the viability at 24 h, 0.1 ug/ml came out at 100%. For the same compound, the viability at 24 h, 1 ug/ml in series [3] was 95%. Moreover, the 50% inhibitory concentration (IC50) with Plasmodium falciparum is greater than 50 mg/L. For the same compound, the viability at 24 h, 10 ug/ml in series [4] is 94%.

Consider `CC(C)(C)OC(=O)N[C@@H](Cc1ccccc1)[C@H](O)CN1CCN(Cc2ccccc2)CC1`, for which the viability at 24 h, 100 ug/ml in series [1] came out at 100%. Also, the viability at 24 h, 0.1 ug/ml in series [2] worked out at 95%. In series [3], the viability at 24 h, 1 ug/ml was determined as 100%. The IC50 in the series with Plasmodium falciparum was found to be 14.9 mg/L (≈ 33.9 µM). The viability at 24 h, 10 ug/ml in series [4] came to 100%.

Take `CC(C)(C)OC(=O)N[C@@H](Cc1ccccc1)[C@H](O)CN1CCN(Cc2ccc(Cl)cc2)CC1`: the viability at 24 h, 100 ug/ml in series [1] came out at 88%. The viability at 24 h, 0.1 ug/ml in series [2] worked out at 100%. In addition, the viability at 24 h, 1 ug/ml in series [3] was 100%. In the series with Plasmodium falciparum, inhibition was half-maximal at 7.7 mg/L (≈ 16.2 µM) (IC50). The viability at 24 h, 10 ug/ml in series [4] worked out at 100%.

As to `CN1CCN(C[C@@H](O)[C@H](Cc2ccccc2)NC(=O)OC(C)(C)C)CC1`, in series [1], the viability at 24 h, 100 ug/ml came out at 100%. For the same compound, the viability at 24 h, 0.1 ug/ml in series [2] stood at 94%. In addition, the viability at 24 h, 1 ug/ml in series [3] came to 100%. Further, the IC50 with Plasmodium falciparum is greater than 50 mg/L. Also, in series [4], the viability at 24 h, 10 ug/ml amounted to 100%.

On to `COc1ccc(CN2CCN(C[C@@H](O)[C@H](Cc3ccccc3)NC(=O)OC(C)(C)C)CC2)cc1OC`, for which, in series [1], the viability at 24 h, 100 ug/ml was determined as 83%. In series [2], the viability at 24 h, 0.1 ug/ml is 100%. For the same compound, the viability at 24 h, 1 ug/ml in series [3] was 100%. The compound also yielded a 50% inhibitory concentration (IC50) in the series with Plasmodium falciparum of 7 mg/L (≈ 14 µM). In addition, the viability at 24 h, 10 ug/ml in series [4] was 100%.

Regarding `Cc1cccc(C)c1OCC(=O)N[C@@H](Cc1ccccc1)[C@@H](O)C[C@H](Cc1ccccc1)NC(=O)[C@H](C(C)C)N1CCCNC1=O` [LOPINAVIR], the IC50 in the series with Plasmodium falciparum amounted to 1.7 mg/L (≈ 2.7 µM).

Take `CC(C)(C)NC(=O)[C@@H]1C[C@@H]2CCCC[C@@H]2CN1C[C@@H](O)[C@H](Cc1ccccc1)NC(=O)[C@H](CC(N)=O)NC(=O)c1ccc2ccccc2n1` [SAQUINAVIR]: the 50% inhibitory concentration (IC50) in the series on Plasmodium falciparum turned out to be 7 mg/L (≈ 10.4 µM).
